A short description of series [1]: Dissociation constant, pKa of the compound in 0.01 M potassium hydrogen phthalate. In kind it is physicochemical. The gist of the method: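 pKa by potentiometric titration with 0.01 M potassium hydrogen phthalate in a thermostated vessel, stirred, under nitrogen bubbling, using glass and calomel electrodes. pKa is the mean pH at half-neutralization from four titrations. Endpoints were taken from parallel tangents on either side of the inflection.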

Series [2] deals with Mus musculus. The experiment in a line: Toxicity in ip dosed Swiss-Webster albino mouse. In kind it is organism-based. The settings on record: in vivo.
The species entered for series [3] is Homo sapiens. In words: Drug absorption in buccal cavity in human at pH 5.50 after 5 mins by UV spectrometry. In kind it is ADME, organism-based. The settings on record: in vivo, other, pH 5.5, 5 min. The gist of the method: (§1)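 3 mg compound in 25 ml buffer (0.1 M phosphate pH 5.50 or 7.50; tetraborate pH 9.30) swished in the mouth for 5 min, expelled, and combined with a 10 ml water rinse. Made up to 50 ml; aliquot basified to pH 10 and ether-extracted, then back-extracted into 0.1 N HCl. UV absorbance read at λmax against Beer's law plots; the unrecovered fraction is taken as % absorbed. One to three subjects.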

Series [4] concerns Mus musculus. In words: Antiarrhythmic activity in ip dosed Swiss-Webster albino mouse assessed as prevention of chloroform-induced ventricular fibrillation. It is filed as functional, Heart.
For series [5], the species on record is Homo sapiens. In words: Drug absorption in buccal cavity in human at pH 7.50 after 5 mins by UV spectrometry. It is filed as ADME, organism-based. Conditions: in vivo, other, pH 7.5, 5 min. The gist of the method: as §1
A short description of series [6]: Therapeutic index, ratio of LD50 for toxicity to ED50 for antiarrhythmic activity in ip dosed Swiss-Webster albino mouse. In kind it is organism-based, Heart. The settings on record: in vivo, read-out: Ratio LD50/ED50.
The species entered for series [7] is Homo sapiens. In words: Drug absorption in buccal cavity in human at pH 9.3 after 5 mins by UV spectrometry. It is filed as ADME, organism-based. Conditions: in vivo, other, pH 9.3, 5 min. In a few lines: as §1
The test system of series [8] is Heart. The experiment in a line: Antiarrhythmic activity in Hartley guinea pig atria assessed as change in spontaneous rate at 66.1 uM/l after 5 mins. It is filed as functional, Cavia porcellus. In a few lines:
(§2)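 Spontaneously beating isolated atria held under initial tension; bath fluid changed every 10 min; stabilised about 1 h. Maximum driving rate found with 1-ms square pulses at 50% above threshold voltage, 10 s every 30 s; the frequency just before failure of following is the MDR. Control is the mean of two determinations. Spontaneous rate recorded by tachograph. Values are % change from control at peak response, generally 5–30 min.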

Series [9] concerns Heart. The experiment in a line: Antiarrhythmic activity in Hartley guinea pig atria assessed as change in maximum driving rate at 66.1 uM/l after 5 mins. In kind it is functional, Cavia porcellus. The gist of the method:
as §2

Series [10] concerns Heart. In words: Antiarrhythmic activity in Hartley guinea pig atria assessed as change in maximum driving rate at 65.2 uM/l after 5 mins. It is filed as functional, Cavia porcellus. In a few lines: as §2
The subject of series [11] is Heart. In words: Antiarrhythmic activity in Hartley guinea pig atria assessed as change in spontaneous rate at 65.2 uM/l after 5 mins. It is filed as functional, Cavia porcellus. The gist of the method: as §2
For series [12], the system named is Heart. The experiment in a line: Antiarrhythmic activity in Hartley guinea pig atria assessed as change in maximum driving rate at 73.4 uM/l after 5 mins. It is filed as functional, Cavia porcellus. The gist of the method: as §2
Series [13] concerns Heart. In words: Antiarrhythmic activity in Hartley guinea pig atria assessed as change in spontaneous rate at 73.4 uM/l after 5 mins. In kind it is functional, Cavia porcellus. In a few lines:
as §2

For series [14], the system named is Heart. In words: Antiarrhythmic activity in Hartley guinea pig atria assessed as change in spontaneous rate at 58.6 uM/l after 5 mins. It is filed as functional, Cavia porcellus. In a few lines:
as §2

The subject of series [15] is Heart. In words: Antiarrhythmic activity in Hartley guinea pig atria assessed as change in maximum driving rate at 58.6 uM/l after 5 mins. In kind it is functional, Cavia porcellus. In a few lines: as §2
The subject of series [16] is Heart. The experiment in a line: Antiarrhythmic activity in Hartley guinea pig atria assessed as change in maximum driving rate at 60.2 uM/l after 5 mins. In kind it is functional, Cavia porcellus. In a few lines:
as §2

Series [17] has as its system Heart. In words: Antiarrhythmic activity in Hartley guinea pig atria assessed as change in spontaneous rate at 60.2 uM/l after 5 mins. It is filed as functional, Cavia porcellus. The gist of the method: as §2
The subject of series [18] is Heart. The experiment in a line: Antiarrhythmic activity in Hartley guinea pig atria assessed as change in spontaneous rate at 55.2 uM/l after 5 mins. It is filed as functional, Cavia porcellus. The gist of the method: as §2
The subject of series [19] is Heart. In words: Antiarrhythmic activity in Hartley guinea pig atria assessed as change in maximum driving rate at 55.2 uM/l after 5 mins. In kind it is functional, Cavia porcellus. The gist of the method: as §2

Broadly, the pKa is the pH at which an ionisable group is half protonated. A high value points to a group that holds its proton tightly. Broadly, the ED50 is the midpoint of the dose-response relation. On to `CN1CC[C@H]2CCC[C@@H](NS(=O)(=O)c3ccccc3)[C@H]2C1` (mixture of isomers), for which the pKa in series [1] was 9.17. Further, in [2], the LD50 is 1460. In addition, the Drug absorption in series [3] worked out at 14.9%; in [5], 17.7%; in series [7] it was 30.4%. The ED50 in [4] was 282 µmol/kg. The selectivity ratio in series [6] is 5.2.
For the compound `COc1ccc(C(=O)N[C@@H]2CCC[C@@H]3CCN(C)C[C@@H]32)cc1` (mixture of isomers), the pKa in [1] turned out to be 9.19. Further, the Activity in series [8] was -44.2%; in series [9], -15.1%. In series [2], this compound had an LD50 of 1560. The Drug absorption is 4.7% in series [3], 7% in [5] and 30.6% in series [7]. In addition, the ED50 in series [4] turned out to be 268 µmol/kg. Moreover, the selectivity ratio in series [6] was 5.8.
In turn, `CN1CC[C@H]2CCC[C@@H](NC(=O)c3ccc(Cl)cc3)[C@@H]2C1` (mixture of isomers) displayed a pKa in series [1] of 8.83. The LD50 in [2] was determined as 952. Moreover, the figures for the Drug absorption in series [3], in [5] and in [7] were 8.2%, 12.4% and 54.4%, respectively. In addition, the ED50 in series [4] was found to be 200 µmol/kg. Further, the Activity in [10] was -20%; in series [11] it was -57.4%. Besides, the selectivity ratio in series [6] came to 4.8.
In [1], `CN1CC[C@H]2CCC[C@@H](NS(=O)(=O)c3ccccc3)[C@@H]2C1` (mixture of isomers) displayed a pKa of 8.87. In [2], this compound yielded an LD50 of 1113. Besides, the Drug absorption in [3] amounted to 11.9%; in series [5], 20.4%; in series [7] it was 37.1%. The ED50 in series [4] worked out at 347 µmol/kg. Moreover, in series [6], the selectivity ratio is 3.3.
`CN1CC[C@H]2CCC[C@@H](NC(=O)c3ccccc3)[C@@H]2C1` (mixture of isomers) had a pKa in series [1] of 8.99. Also, the Activity in series [12] was -17.6%; in series [13], -19.3%. Moreover, the LD50 in series [2] was determined as 1450. Further, the Drug absorption in series [3] is 11.1%; in series [5], 15.9%; in series [7], 42.9%. In addition, in series [4], the ED50 stood at 246 µmol/kg. Also, in series [6], the selectivity ratio was 5.9.
`CN1CC[C@H]2CCC[C@@H](NC(=O)c3ccccc3)[C@H]2C1` (mixture of isomers): the pKa in series [1] is 9.18. The figures for the Activity in [12] and in series [13] were -15.1% and -7.2%, respectively. In [2], this compound returned an LD50 of 1430. The Drug absorption in series [3] stood at 9.3%; in series [5], 16%; in series [7], 40.6%. In addition, the ED50 in series [4] was 242 µmol/kg. Besides, the selectivity ratio in series [6] is 5.9.
For the compound `CN1CC[C@H]2CCC[C@@H](NC(=O)c3ccc(Cl)c(Cl)c3)[C@H]2C1` (mixture of isomers), the pKa in series [1] is 9.05. This compound yielded an LD50 in series [2] of 712. The Drug absorption was found to be 20.1% in series [3], 25.1% in [5] and 60.6% in series [7]. Moreover, the results for the Activity in series [14] and in [15] were -21.7% and -34.1%, respectively. Also, the ED50 in series [4] was 73 µmol/kg. Moreover, in series [6], the selectivity ratio came out at 9.7.
The compound `COc1ccc(C(=O)N[C@@H]2CCC[C@@H]3CCN(C)C[C@@H]32)cc1OC` (mixture of isomers) returned an LD50 in [2] of 1770. Besides, the values for the Drug absorption in [3], in series [5] and in series [7] were 7%, 10.4% and 17.6%, respectively. The ED50 in series [4] came out at 199 µmol/kg. The Activity is -9.71% in [16] and -16.9% in series [17]. Further, the selectivity ratio in [6] stood at 8.9.
In series [2], `CN1CC[C@H]2CCC[C@@H](NC(=O)c3ccc(Cl)cc3)[C@H]2C1` (mixture of isomers) gave an LD50 of 909. The Drug absorption was 6.7% in series [3], 9.3% in series [5] and 43.2% in series [7]. The ED50 in series [4] came to 209 µmol/kg. Also, the Activity in series [10] is -28.5%; in series [11], -13.1%. The selectivity ratio in series [6] was determined as 4.4.
Consider `COc1ccccc1C(=O)N[C@@H]1CCC[C@@H]2CCN(C)C[C@@H]21` (mixture of isomers), for which the pKa in series [1] came to 9.11. The figures for the Activity in series [8] and in series [9] were -25.5% and -23.2%, respectively. The compound also returned an LD50 in [2] of 847. Further, the Drug absorption came to 1.2% in series [3], 5.3% in series [5] and 35.1% in series [7]. Further, the median effective dose (ED50) in series [4] was found to be 116 µmol/kg. Moreover, in series [6], the selectivity ratio was found to be 7.3.
For the compound `COc1ccc(C(=O)N[C@@H]2CCC[C@@H]3CCN(C)C[C@H]32)cc1` (mixture of isomers), the Activity is listed as -21.5% in [8] and -19.8% in series [9]. The same compound gave an LD50 in series [2] of 1490. Also, the figures for the Drug absorption in [3], in [5] and in series [7] were 7.4%, 9% and 34.3%, respectively. Also, the ED50 in series [4] turned out to be 195 µmol/kg. Also, the selectivity ratio in series [6] is 7.6.
In series [1], `COc1ccccc1C(=O)N[C@@H]1CCC[C@@H]2CCN(C)C[C@H]21` (mixture of isomers) gave a pKa of 8.81. Further, the Activity is listed as -25% in [8] and -19.8% in [9]. This compound also gave an LD50 in series [2] of 761. Besides, the Drug absorption is 5.2% in series [3], 12.8% in series [5] and 41.2% in [7]. In addition, the 50% effective dose (ED50) in series [4] came to 175 µmol/kg. For the same compound, in series [6], the selectivity ratio stood at 4.3.
`COc1ccc(C(=O)N[C@@H]2CCC[C@@H]3CCN(C)C[C@H]32)cc1OC` (mixture of isomers) showed a pKa in [1] of 8.89. The same compound returned an LD50 in series [2] of 1600. Besides, the Drug absorption in [3] was 16.8%; in series [5], 18.9%; in [7], 27.1%. For the same compound, in series [4], the ED50 was determined as 164 µmol/kg. The figures for the Activity in series [16] and in series [17] were -13.8% and -20.2%, respectively. Moreover, the selectivity ratio in [6] was 9.8.
Compound `COc1cc(C(=O)N[C@@H]2CCC[C@@H]3CCN(C)C[C@@H]32)cc(OC)c1OC` (mixture of isomers) displayed a pKa in [1] of 9.02. In series [2], this compound came in with an LD50 of 1170. Moreover, the Drug absorption in [3] is recorded as 8.1%; in series [5], 14.2%; in series [7], 23.8%. Also, in [4], the ED50 worked out at 160 µmol/kg. The Activity is -9.8% in [18] and -7% in [19]. Also, the selectivity ratio in series [6] came out at 7.3.
On to `C=C[C@H]1C[N@@]2CC[C@H]1C[C@@H]2[C@@H](O)c1ccnc2ccc(OC)cc12` [QUINIDINE], for which, in series [2], the LD50 stood at 533 uM/L.

(Values after ChEMBL document CHEMBL3272033, “Physicochemical and pharmacological studies of some 8-substituted decahydroisoquinolines” (J Med Chem, 1976).)
